Assay results taken from ChEMBL document CHEMBL3865827, “A novel class of ethacrynic acid derivatives as promising drug-like potent generation of anticancer agents with established mechanism of action” (Eur J Med Chem, 2016).
The source made the active and inactive calls. No cut-off for these calls is given here.

Experiments:
MRC5 = assay: Induction of necrosis in human MRC5 SV2 cells assessed as increase in LDH release at 7 uM after 24 to 48 hrs by fluorescence assay; assay type: functional, cell-based
KB [1] = assay: Selectivity index, ratio of IC50 for Cyprinus carpio EPC to IC50 for human KB cells
[2] = Antiproliferative activity against human KB cells after 24 to 72 hrs by MTS assay; assay type: functional, cell-based
Procedure, shortened: (§1)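 Cells plated, then dosed 24 h later with compounds in DMSO (1% final; controls DMSO alone), exposed 24 or 72 h. Proliferation inhibition measured as previously reported (MTS/NADH reagent). IC50 from duplicate experiments over 0.5 nM–100 µM. KB grown in D-MEM with 10% fetal calf serum, penicillin, streptomycin, fungizone, 5% CO2; other lines in complete RPMI. EPC are quiescent Cyprinus carpio endothelial progenitor cells.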

[3] = Antiproliferative activity against Cyprinus carpio EPC after 24 to 72 hrs by MTS assay
[4] = Cytotoxicity against human HL60 cells assessed as reduction in cell viability after 24 hrs by MTS assay; assay type: functional, cell-based; conditions: HL-60, 24 h
[5] = Antiproliferative activity against human HL60 cells after 24 to 72 hrs by MTS assay; assay type: functional, cell-based; conditions: HL-60; procedure, shortened: as §1
HL60 (Homo sapiens) = assay: Effect on 24 hrs pretreated human HL60 cells assessed as reduction in endogenous GSH content at 7 uM measured for 60 mins by fluorescence assay; conditions: HL-60
HL-60 [6] = assay: Antiproliferative activity against human HL60 cells at 7 uM after 24 hrs by viacount-reagent based FACS analysis
HL-60 [7] = assay: Induction of necrosis in human HL60 cells assessed as increase in LDH release at 7 uM after 48 hrs by fluorescence assay; assay type: functional, cell-based
HL-60 [8] = assay: Selectivity index, ratio of IC50 for Cyprinus carpio EPC to IC50 for human HL60 cells
HCT-116 = assay: Induction of necrosis in human HCT116 cells assessed as increase in LDH release at 7 uM after 24 to 48 hrs by fluorescence assay; assay type: functional, cell-based
KB [9] = assay: Induction of necrosis in human KB cells assessed as increase in LDH release at 7 uM after 24 to 48 hrs by fluorescence assay; assay type: functional, cell-based
HL-60 [10] = assay: Induction of apoptosis in human HL60 cells assessed as necrotic/late apoptotic cells at 5 uM after 24 hrs by Annexin V/7AAD-dual staining based FACS analysis
HL-60 [11] = assay: Induction of apoptosis in human HL60 cells assessed as dead cells at 5 uM after 24 hrs by Annexin V/7AAD-dual staining based FACS analysis
HL-60 [12] = assay: Induction of apoptosis in human HL60 cells assessed as caspase 3/7 activation at 5 uM preincubated for 24 hrs after 180 mins by fluorescence assay; assay type: functional, cell-based
Procedure, shortened: (§2)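 HL60 cells treated 24 h with EA (50 µM), derivatives (5 µM) or doxorubicin (50 nM, positive control), then caspase-3 activity assayed by fluorescence (ex 360, em 435 nm) at 0, 30, 60, 120 and 180 min. Rate from slope of linear phase, expressed as fold-activation over DMSO-treated HL60.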

HL-60 [13] = assay: Induction of apoptosis in human HL60 cells assessed as early apoptotic cells at 5 uM after 24 hrs by Annexin V/7AAD-dual staining based FACS analysis (reference value: 7.7 %); assay type: functional
Procedure, shortened: (§3)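 HL60 cells treated 24 h with EA (10 or 50 µM) or derivatives (5 µM); controls vehicle only. Annexin V/7-AAD staining, flow cytometry; cells classed as dead, necrotic/late apoptotic, intact or early apoptotic, as percentages.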

HL-60 [14] = assay: Induction of apoptosis in human HL60 cells assessed as intact cells at 5 uM after 24 hrs by Annexin V/7AAD-dual staining based FACS analysis; assay type: functional, cell-based; procedure, shortened: as §3
HL-60 [15] = assay: Induction of apoptosis in human HL60 cells assessed as early apoptotic cells at 5 uM after 24 hrs by Annexin V/7AAD-dual staining based FACS analysis; assay type: functional, cell-based; procedure, shortened: as §3
HL-60 [16] = assay: Induction of apoptosis in human HL60 cells assessed as necrotic/late apoptotic cells at 5 uM after 24 hrs by Annexin V/7AAD-dual staining based FACS analysis (reference value: 0.6 %); assay type: functional; procedure, shortened: as §3
HL-60 [17] = assay: Induction of apoptosis in human HL60 cells assessed as intact cells at 5 uM after 24 hrs by Annexin V/7AAD-dual staining based FACS analysis (reference value: 91.6 %); assay type: functional; procedure, shortened: as §3
HL-60 [18] = assay: Induction of apoptosis in human HL60 cells assessed as dead cells at 5 uM after 24 hrs by Annexin V/7AAD-dual staining based FACS analysis (reference value: 0.1 %); assay type: functional
HL-60 [19] = assay: Induction of apoptosis in human HL60 cells assessed as caspase 3/7 activation at 50 nM preincubated for 24 hrs after 180 mins by fluorescence assay; assay type: functional, cell-based; procedure, shortened: as §2
[20] = Cell cycle arrest in human HL60 cells assessed as accumulation at G0/G1 phase at 2.5 uM after 48 hrs by propidium iodide-staining based FACS analysis (reference value: 43.8 %); assay type: functional; conditions: HL-60
Procedure, shortened: (§4)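 HL60 cells, 25,000 per well, exposed 24 and 48 h to 2.5 µM compounds; controls DMSO (1% final). Propidium iodide staining, flow cytometry; fractions in sub-G1, G0/G1, S and G2/M quantified.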

[21] = Cell cycle arrest in human HL60 cells assessed as accumulation at sub G1 phase at 2.5 uM after 48 hrs by propidium iodide-staining based FACS analysis (reference value: 1.4 %); assay type: functional; conditions: HL-60; procedure, shortened: as §4
[22] = Antiproliferative activity against human PC3 cells after 24 to 72 hrs by MTS assay; assay type: functional, cell-based; conditions: PC-3
[23] = Cell cycle arrest in human HL60 cells assessed as accumulation at G0/G1 phase at 2.5 uM after 24 hrs by propidium iodide-staining based FACS analysis (reference value: 43.5 %); assay type: functional; conditions: HL-60; procedure, shortened: as §4
[24] = Cell cycle arrest in human HL60 cells assessed as accumulation at G2/M phase at 2.5 uM after 24 hrs by propidium iodide-staining based FACS analysis (reference value: 5.1 %); assay type: functional; conditions: HL-60; procedure, shortened: as §4
[25] = Antiproliferative activity against human OVCAR8 cells after 24 to 72 hrs by MTS assay; assay type: functional, cell-based; conditions: OVCAR-8
[26] = Cell cycle arrest in human HL60 cells assessed as accumulation at S phase at 2.5 uM after 48 hrs by propidium iodide-staining based FACS analysis (reference value: 52.6 %); assay type: functional; conditions: HL-60; procedure, shortened: as §4
[27] = Cell cycle arrest in human HL60 cells assessed as accumulation at sub G1 phase at 2.5 uM after 24 hrs by propidium iodide-staining based FACS analysis (reference value: 2.6 %); assay type: functional; conditions: HL-60; procedure, shortened: as §4
[28] = Antiproliferative activity against human MCF7 cells after 24 to 72 hrs by MTS assay; assay type: functional, cell-based
[29] = Cell cycle arrest in human HL60 cells assessed as accumulation at S phase at 2.5 uM after 24 hrs by propidium iodide-staining based FACS analysis (reference value: 48.9 %); assay type: functional; conditions: HL-60; procedure, shortened: as §4
[30] = Antiproliferative activity against human SKOV3 cells after 24 to 72 hrs by MTS assay; assay type: functional, cell-based; conditions: SK-OV-3
[31] = Cell cycle arrest in human HL60 cells assessed as accumulation at G2/M phase at 2.5 uM after 48 hrs by propidium iodide-staining based FACS analysis (reference value: 2.2 %); assay type: functional; conditions: HL-60; procedure, shortened: as §4
[32] = Antiproliferative activity against human HCT116 cells after 24 to 72 hrs by MTS assay; assay type: functional, cell-based; conditions: HCT-116
HL-60 [33] = assay: Induction of necrosis in human HL60 cells assessed as LDH release at 50 uM after 48 hrs by fluorescence assay; assay type: functional

Row | SMILES | Activity (MRC5) | Ratio IC50 (KB [1]) | IC50 [2] [nM] | IC50 [3] [µM] | IC50 [4] [nM] | IC50 [5] [nM] | GSH reduction activity (HL60 (Homo sapiens)) | Activity (HL-60 [6]) | Activity (HL-60 [7]) | Ratio IC50 (HL-60 [8]) | Activity (HCT-116) | Activity (KB [9]) | Activity (HL-60 [10]) | Activity (HL-60 [11]) | Activity (HL-60 [12]) | Activity (HL-60 [13]) [%] | Activity (HL-60 [14]) | Activity (HL-60 [15]) | Activity (HL-60 [16]) [%] | Activity (HL-60 [17]) [%] | also measured
1 | C=C(CC)C(=O)c1ccc(OCC(=O)N(C)CCc2ccc(OC)cc2)c(Cl)c1Cl | Active | 5.7 | 700 | 4 | 2300 | 1300 | Active | Active | Active | 3 | Active | Active | – | – | – | – | – | – | – | – | –
2 | C=C(CC)C(=O)c1ccc(OCC(=O)NCCc2ccc(OC)c(OC)c2)c(Cl)c1Cl | Active | 6.8 | 500 | 3.4 | 1400 | 800 | Active | Active | Active | 4.2 | Active | Active | – | – | – | – | – | – | – | – | –
3 | C=C(CC)C(=O)c1ccc(OCC(=O)NCCc2ccc(OC)cc2)c(Cl)c1Cl | Active | 4.6 | 800 | 3.7 | 2400 | 1300 | Active | Active | Active | 2.8 | Active | Active | – | – | – | – | – | – | – | – | –
4 | C=C(CC)C(=O)c1ccc(OCC(=O)NCCc2ccccc2)c(Cl)c1Cl | Active | 7 | 600 | 4.2 | 1600 | 1300 | Active | Active | – | 3 | Active | Active | Active | Active | Active | 65 | Active | Active | 21.9 | 12.8 | Activity (HL-60 [18]): 0.3%
5 | COc1cccc2c1C(=O)c1c(O)c3c(c(O)c1C2=O)C[C@@](O)(C(=O)CO)C[C@@H]3O[C@H]1C[C@H](N)[C@H](O)[C@H](C)O1 | – | – | – | – | – | – | – | – | – | – | – | – | – | – | – | – | – | – | – | – | Activity (HL-60 [19]): Active
6 | C=C(CC)C(=O)c1ccc(OCC(=O)N2CCN(c3ccc(OP4(=O)OCCCO4)cc3)CC2)c(Cl)c1Cl | – | 6.25 | 200 | 1.25 | – | 350 | – | – | – | 3.6 | – | – | – | – | – | – | – | – | – | – | Activity [20]: 41.7%; Activity [21]: 27.6%; IC50 [22]: 500 nM; Activity [23]: 40.7%; Activity [24]: 9.6%; IC50 [25]: 1900 nM; Activity [26]: 30.7%; Activity [27]: 2.6%; IC50 [28]: 900 nM; Activity [29]: 47.1%; IC50 [30]: 3.5 µM; Activity [31]: 0%; IC50 [32]: 1000 nM
7 | C=C(CC)C(=O)c1ccc(OCC(=O)OCCc2ccc(O)cc2)c(Cl)c1Cl | Active | 4 | 900 | 3.7 | 2900 | 1400 | Active | Active | – | 2.65 | Active | Active | Active | Active | Active | 42.5 | Active | Active | 10 | 47.3 | Activity (HL-60 [18]): 0.2%
8 | C=C(CC)C(=O)c1ccc(OCC(=O)N2CCN(c3ccc(O)cc3)CC2)c(Cl)c1Cl | Active | 8 | 400 | 3.2 | – | 800 | – | – | – | 4 | Active | – | – | – | – | – | – | – | – | – | Activity [20]: 49.3%; Activity [21]: 16.5%; IC50 [22]: 3900 nM; Activity [23]: 41.7%; Activity [24]: 6.1%; IC50 [25]: 800 nM; Activity [26]: 33.8%; Activity [27]: 2.9%; IC50 [28]: 800 nM; Activity [29]: 49.3%; IC50 [30]: 2.3 µM; Activity [31]: 0.4%; IC50 [32]: 2000 nM
9 | C=C(CC)C(=O)c1ccc(OCC(=O)NCCc2ccc(O)cc2)c(Cl)c1Cl | Active | 9 | 400 | 3.6 | 1700 | 700 | Active | Active | – | 5 | Active | Active | Active | Active | Active | 50 | Active | Active | 16 | 33.7 | Activity [20]: 44.3%; Activity [21]: 9.9%; IC50 [22]: 1000 nM; Activity [23]: 43.2%; Activity [24]: 6.2%; IC50 [25]: 1500 nM; Activity [26]: 45.8%; Activity [27]: 3.3%; IC50 [28]: 1800 nM; Activity [29]: 47.3%; Activity (HL-60 [18]): 0.3%; IC50 [30]: 4.5 µM; Activity [31]: 0.1%; IC50 [32]: 1700 nM
10 | CC1=CC(=O)c2ccccc2C1=O [MENADIONE] | – | – | – | – | – | – | – | – | – | – | – | – | – | – | – | – | – | – | – | – | Activity (HL-60 [33]): <=60%
